From ChEMBL document CHEMBL2331340, “Novel antitumor indolizino[6,7-b]indoles with multiple modes of action: DNA cross-linking and topoisomerase I and II inhibition” (J Med Chem, 2013)
The source made the active and inactive calls. No cut-off for these calls is given here.

Tests used:
[1] = Cytotoxicity against human CL141T cells after 72 hrs by Alamar blue assay; format: functional, cell-based
Summary of the method: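 Cells exposed to compound for 72 h, then Alamar blue added with a further 10−12 h at 37 °C and a spectrophotometric read. IC50 from six or seven concentrations by median-effect analysis; mean ± STDEV, n = 3. CL141T is a line derived from a patient lung tumor passaged as a SCID mouse xenograft.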

HT-29 = assay: Antitumor activity against human HT-29 cells xenografted in nude mouse assessed as tumor growth inhibition at 25 mg/kg, iv qd administered 4 days measured on day 20; format: functional, organism-based; set-up: dose 25 mg/kg
[2] = biological target: DNA topoisomerase 2-alpha (Homo sapiens) (UniProt P11388); assay: Inhibition of DNA topoisomerase 2 (unknown origin)-mediated relaxation of supercoiled pHOT DNA after 30 to 45 mins by agarose gel electrophoresis
Summary of the method: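 Supercoiled pHOT DNA (125 ng) with compound in buffer stated as 0.5 M Tris-HCl pH 8.0, 1.5 M NaCl, 100 mM MgCl2, 5 mM DTT, 300 μg/mL BSA, 20 mM ATP, at 37 °C. Methods state 6 units topo II, figure legend 5 units; 30−45 min, SDS stop. Products run on 1% agarose and stained with ethidium bromide.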

Mus musculus = assay: Toxicity in nude mouse xenografted with human HT-29 cells assessed as body weight loss at 25 mg/kg, iv qd administered 4 days measured for 20 days; format: organism-based; set-up: dose 25 mg/kg, route intravenous; conditions: in vivo, 480 h
[3] = biological target: T1, DNA topoisomerase 1 (Homo sapiens) (UniProt P11387); assay: Inhibition of DNA topoisomerase 1 (unknown origin)-mediated relaxation of supercoiled pHOT DNA at 25 to 200 uM after 30 to 45 mins by agarose gel electrophoresis
T1 sequence (whole entry): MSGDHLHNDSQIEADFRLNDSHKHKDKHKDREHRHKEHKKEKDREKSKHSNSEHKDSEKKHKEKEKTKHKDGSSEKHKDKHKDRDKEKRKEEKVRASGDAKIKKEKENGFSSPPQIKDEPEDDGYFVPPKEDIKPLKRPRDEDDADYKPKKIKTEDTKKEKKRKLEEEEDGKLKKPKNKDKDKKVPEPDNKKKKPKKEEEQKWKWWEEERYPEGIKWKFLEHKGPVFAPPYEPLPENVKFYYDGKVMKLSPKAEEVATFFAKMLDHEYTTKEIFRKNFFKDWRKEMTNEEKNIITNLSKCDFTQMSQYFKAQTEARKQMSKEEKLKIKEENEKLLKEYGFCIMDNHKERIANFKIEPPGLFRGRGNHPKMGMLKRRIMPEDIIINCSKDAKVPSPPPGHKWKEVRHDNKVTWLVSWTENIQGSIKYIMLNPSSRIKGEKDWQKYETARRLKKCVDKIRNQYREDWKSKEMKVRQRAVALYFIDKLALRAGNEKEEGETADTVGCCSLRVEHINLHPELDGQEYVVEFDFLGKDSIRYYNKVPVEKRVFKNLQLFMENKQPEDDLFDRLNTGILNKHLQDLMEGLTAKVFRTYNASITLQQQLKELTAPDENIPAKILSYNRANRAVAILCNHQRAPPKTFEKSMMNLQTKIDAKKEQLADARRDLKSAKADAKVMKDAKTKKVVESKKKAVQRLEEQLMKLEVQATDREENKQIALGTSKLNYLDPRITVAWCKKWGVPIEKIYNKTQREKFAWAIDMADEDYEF
Summary of the method: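 Supercoiled pHOT DNA (200 ng) and compound in 10 mM Tris-HCl pH 7.9 with 1 mM EDTA at 37 °C. Reaction started with 1 unit topo I, run 30−45 min, stopped with 10% SDS. Products separated on 1% agarose at 50 V for 90 min and stained with ethidium bromide.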

[4] = Cell cycle arrest in human CL141T cells assessed as accumulation at S phase at 0.5 x IC50 after 24 hrs by propidium iodide staining-based FACS flow cytometric analysis; format: functional
Summary of the method: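 CL141T cells treated at 0.5-, 1- and 2-fold IC50 for 24, 48 and 72 h. Cells fixed in ice-cold 70% EtOH, then stained with 4 μg/mL propidium iodide in PBS with 1% Triton X-100 and 0.1 mg/mL RNase A. Phase distribution from flow cytometry DNA histograms; sub-G1 fraction scored as well.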

Chain of DNA topoisomerase 2-alpha (Homo sapiens) (P11388 whole entry): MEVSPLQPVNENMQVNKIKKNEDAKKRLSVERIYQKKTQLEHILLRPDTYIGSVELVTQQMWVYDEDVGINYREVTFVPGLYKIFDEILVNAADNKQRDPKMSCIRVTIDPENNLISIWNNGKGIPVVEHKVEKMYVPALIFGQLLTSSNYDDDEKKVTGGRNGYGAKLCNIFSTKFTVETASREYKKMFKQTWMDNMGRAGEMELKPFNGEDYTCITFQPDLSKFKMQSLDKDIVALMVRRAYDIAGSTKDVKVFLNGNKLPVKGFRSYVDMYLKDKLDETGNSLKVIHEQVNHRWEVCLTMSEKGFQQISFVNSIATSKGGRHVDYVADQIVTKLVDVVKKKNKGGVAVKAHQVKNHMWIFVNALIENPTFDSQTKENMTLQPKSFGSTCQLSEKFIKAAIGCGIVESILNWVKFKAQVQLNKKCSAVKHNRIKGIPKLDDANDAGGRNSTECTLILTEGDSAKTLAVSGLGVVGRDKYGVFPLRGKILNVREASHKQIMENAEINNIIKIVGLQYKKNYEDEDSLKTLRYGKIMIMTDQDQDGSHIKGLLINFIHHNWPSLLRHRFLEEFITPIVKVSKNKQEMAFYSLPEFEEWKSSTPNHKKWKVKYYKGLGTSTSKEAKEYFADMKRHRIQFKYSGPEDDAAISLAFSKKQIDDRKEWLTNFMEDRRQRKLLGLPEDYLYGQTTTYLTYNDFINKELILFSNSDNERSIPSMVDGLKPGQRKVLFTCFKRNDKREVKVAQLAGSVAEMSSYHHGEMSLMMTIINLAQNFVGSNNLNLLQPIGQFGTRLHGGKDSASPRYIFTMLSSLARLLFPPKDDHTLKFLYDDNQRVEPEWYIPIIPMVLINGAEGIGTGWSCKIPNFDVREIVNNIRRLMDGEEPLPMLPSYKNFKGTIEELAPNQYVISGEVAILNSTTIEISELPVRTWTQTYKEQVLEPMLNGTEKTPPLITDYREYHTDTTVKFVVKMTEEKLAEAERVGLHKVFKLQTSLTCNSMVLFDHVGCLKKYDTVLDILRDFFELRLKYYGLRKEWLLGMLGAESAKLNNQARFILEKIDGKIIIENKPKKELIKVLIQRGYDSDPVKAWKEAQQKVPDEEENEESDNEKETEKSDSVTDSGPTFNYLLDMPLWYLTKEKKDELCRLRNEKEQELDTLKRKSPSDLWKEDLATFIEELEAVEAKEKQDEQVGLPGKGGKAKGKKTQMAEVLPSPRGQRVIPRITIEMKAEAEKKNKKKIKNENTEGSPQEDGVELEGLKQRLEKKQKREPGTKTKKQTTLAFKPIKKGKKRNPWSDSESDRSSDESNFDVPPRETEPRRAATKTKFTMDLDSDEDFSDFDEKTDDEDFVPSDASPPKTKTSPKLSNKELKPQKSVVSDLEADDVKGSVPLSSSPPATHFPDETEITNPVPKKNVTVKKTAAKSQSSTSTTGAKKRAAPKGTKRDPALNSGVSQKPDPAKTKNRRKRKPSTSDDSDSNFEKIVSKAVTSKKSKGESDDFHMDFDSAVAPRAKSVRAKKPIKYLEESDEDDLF

## Cc1c(CO)c(CO)c2n1Cc1c(c3ccccc3n1C)C2
[1]
  IC50: 510 nM
HT-29
  TGI: Active
[2]
  inhibition: Dose-dependent effect
Mus musculus
  Activity: Toxic
[3]
  inhibition: Active
[4]
  Activity: Active
